According to ChEMBL document CHEMBL1122932, “Metabolism of phencyclidine. The role of the carbinolamine intermediate in the formation of lactam and amino acid metabolites of nitrogen heterocycles” (J Med Chem, 1985):

Assays:
Format in all cases: ADME
Mus musculus [1] = species on record: Mus musculus; assay: In vitro level of metabolite in mice liver microsomes at 2 hours
How it was run: (§1)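 12500g liver supernatant from 10 male ICR mice (homogenized in ice-cold pH 7.4 Tris with 0.15 M KCl; stored -70 °C, used within 15 h). Incubated with phencyclidine and NADP/glucose 6-phosphate/nicotinamide/MgSO4 cofactor at 37 °C, 120 osc/min, 100% O2. Metabolites measured by GLC (N-benzylphenylalanine internal standard, nitrogen detector) or HPLC (ketamine internal standard), calibrated by spiking microsomal blanks.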

Mus musculus [2] = species on record: Mus musculus; assay: In vitro level of metabolite in mice liver microsomes at 3 hours; how it was run: as §1
Mus musculus [3] = species on record: Mus musculus; assay: In vitro level of metabolite in mice liver microsomes at 1 hour; how it was run: as §1
Mus musculus [4] = species on record: Mus musculus; assay: In vitro level of metabolite in mice liver microsomes at 3 hours (heat inactivated control); ND is Not Detected (< 8 ug/ vessel)
How it was run: (§2)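 Control in which mouse (male ICR) liver 12500g supernatant was heat-inactivated before phencyclidine and cofactors were added. It was then incubated at 37 °C under 100% O2 with shaking alongside the test samples. Metabolites were quantified by GLC or HPLC against internal standards (N-benzylphenylalanine or ketamine), calibrated by spiking.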

Mus musculus [5] = species on record: Mus musculus; assay: In vitro level of metabolite in mice liver microsomes at 0 hours; ND is Not Detected (< 8 ug/vessel)
How it was run: (§3)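 Time-zero control: the reaction was stopped right after phencyclidine was added to the mouse (male ICR) liver 12500g supernatant plus NADP-regenerating cofactor mix. Metabolites were quantified by GLC or HPLC with internal standards (N-benzylphenylalanine or ketamine), using calibration curves from spiked microsomal mixtures.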

Mus musculus [6] = species on record: Mus musculus; assay: In vitro level of metabolite in mice liver microsomes at 3 hours; ND is Not Detected (< 8 ug/vessel); how it was run: as §1
Mus musculus [7] = species on record: Mus musculus; assay: In vitro level of metabolite in mice liver microsomes at 1 hour; ND is Not Detected (< 8 ug/vessel); how it was run: as §1
Mus musculus [8] = species on record: Mus musculus; assay: In vitro level of metabolite in mice liver microsomes at 2 hours; ND is Not Detected (< 8 ug/vessel); how it was run: as §1
Mus musculus [9] = species on record: Mus musculus; assay: In vitro level of metabolite in mice liver microsomes at 3 hours (heat inactivated control); ND is Not Detected (< 8 ug/vessel); how it was run: as §2
Mus musculus [10] = species on record: Mus musculus; assay: In vitro level of metabolite in mice liver microsomes at 3 hours (heat inactivated control); ND is Not Detected (< 2 ug/vessel); how it was run: as §2
Mus musculus [11] = species on record: Mus musculus; assay: In vitro level of metabolite in mice liver microsomes at 0 hours; ND is […] (< 2 ug/vessel); how it was run: as §3

SMILES	Metabolite levels (Mus musculus [1])	Metabolite levels (Mus musculus [2])	Metabolite levels (Mus musculus [3])	Metabolite levels (Mus musculus [4])	Metabolite levels (Mus musculus [5])	Metabolite levels (Mus musculus [6])	Metabolite levels (Mus musculus [7])	Metabolite levels (Mus musculus [8])	Metabolite levels (Mus musculus [9])	Metabolite levels (Mus musculus [10])	Metabolite levels (Mus musculus [11])
Cl.O=C(O)CCCCNC1(c2ccccc2)CCCCC1	123 µg	135 µg	110 µg	Not detected	Not detected						
OC1CCN(C2(c3ccccc3)CCCCC2)CC1	9.2 µg	10.3 µg	9.3 µg								
O=C1CCCCN1C1(c2ccccc2)CCCCC1					Not detected	Not detected	Not detected	Not detected	Not detected		
OCCCCCNC1(c2ccccc2)CCCCC1	2.4 µg	1.4 µg	2.8 µg							Not detected	Not detected
